Assay results as given in ChEMBL document CHEMBL1121566, “Synthesis and aldose reductase inhibitory activity of 7-sulfamoylxanthone-2-carboxylic acids” (J Med Chem, 1980).
Active and inactive are the calls of the source. No cut-off for these calls is given here.

How the values were obtained:
[1] = biological target: Aldo-keto reductase family 1 member B1 (Oryctolagus cuniculus) (UniProt P15122); assay: Antiallergic agent with Aldose reductase Inhibitory Activity at 10E-6 M concentration
In short: (§1)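 Enzyme was from frozen rabbit lenses, homogenized in water and spun at 10000g. The 50–75% ammonium sulfate fraction was dissolved in 0.05 M NaCl. The assay used 0.067 M phosphate pH 6.0 and 2 × 10^-5 M NADPH, and was started with 5 × 10^-4 M D,L-glyceraldehyde (final). NADPH loss was followed at 340 nm for 2 min at 37 °C. Inhibitors were dissolved in minimal 0.1 N NaOH and diluted with water.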

[2] = biological target: Aldo-keto reductase family 1 member B1 (Oryctolagus cuniculus) (UniProt P15122); assay: Antiallergic agent with Aldose reductase Inhibitory Activity at 10E-5 M concentration; in short: as §1
[3] = biological target: Aldo-keto reductase family 1 member B1 (Oryctolagus cuniculus) (UniProt P15122); assay: Percent inhibition of rabbit lens aldose reductase in vitro at 10E-4 M concentration; in short: as §1
[4] = tested on: Aldose reductase (Oryctolagus cuniculus); assay: In vitro inhibitory activity towards rabbit lens aldose reductase; Active

Row | SMILES | inhibition [1] | inhibition [2] | inhibition [3] | inhibition [4]
1 | CC(O)c1ccc2oc3ccc(C(=O)O)cc3c(=O)c2c1 (stereo not given) | 10% | 10% | 50% | –
2 | CN(CCO)S(=O)(=O)c1ccc2oc3ccc(C(=O)O)cc3c(=O)c2c1 | 83% | 96% | 100% | Active
3 | NS(=O)(=O)c1ccc2oc3ccc(C(=O)O)cc3c(=O)c2c1 | 10% | 20% | 70% | –
4 | CCN(C)S(=O)(=O)c1ccc2oc3ccc(C(=O)O)cc3c(=O)c2c1 | 23% | 81% | 92% | –
5 | CC(C)CN(C)S(=O)(=O)c1ccc2oc3ccc(C(=O)O)cc3c(=O)c2c1 | 25% | 75% | 95% | –
6 | O=C(O)c1ccc2oc3ccc(S(=O)(=O)N(CCO)CCO)cc3c(=O)c2c1 | 2% | 49% | 89% | –
7 | O=C(O)c1ccc2oc3ccc(S(=O)(=O)NCCO)cc3c(=O)c2c1 | 0% | 38% | 79% | –
8 | O=C(O)c1ccc2oc3ccc(OCC(O)CO)cc3c(=O)c2c1 (stereo not given) | 8% | 46% | 88% | –
9 | O=C(O)c1ccc2oc3ccc(S(=O)(=O)N4CCOCC4)cc3c(=O)c2c1 | 0% | 6% | 76% | –
10 | C[S+]([O-])c1ccc2oc3ccc(C(=O)O)cc3c(=O)c2c1 (stereo not given) | 0% | 20% | 63% | –
11 | O=C(O)c1ccc2oc3ccc(S(=O)(=O)CCO)cc3c(=O)c2c1 | 50% | 77% | 96% | –
12 | CNS(=O)(=O)c1ccc2oc3ccc(C(=O)O)cc3c(=O)c2c1 | 25% | 40% | 75% | –
13 | COC(C)c1ccc2oc3ccc(C(=O)O)cc3c(=O)c2c1 (stereo not given) | 0% | 6% | 70% | –
14 | O=C(O)c1ccc2oc3ccc(S(=O)(=O)O)cc3c(=O)c2c1 | 0% | 43% | 70% | –
15 | O=c1c(O)c(-c2ccc(O)c(O)c2)oc2cc(O)cc(O)c12 | 9% | 52% | – | –
16 | CC(C)NS(=O)(=O)c1ccc2oc3ccc(C(=O)O)cc3c(=O)c2c1 | 0% | 30% | 72% | –
17 | O=C(O)c1ccc2oc3ccc([S+]([O-])CCO)cc3c(=O)c2c1 (stereo not given) | 17% | 50% | 87% | –
18 | CN(C)S(=O)(=O)c1ccc2oc3ccc(C(=O)O)cc3c(=O)c2c1 | 67% | 87% | 94% | Active
19 | CC(C)N(C)S(=O)(=O)c1ccc2oc3ccc(C(=O)O)cc3c(=O)c2c1 | 17% | 69% | 89% | –
20 | COCC[S+]([O-])c1ccc2oc3ccc(C(=O)O)cc3c(=O)c2c1 (stereo not given) | 4% | 12% | 65% | –
21 | O=C(O)c1ccc2oc3ccc(S(=O)(=O)N4CCCC4)cc3c(=O)c2c1 | 0% | 46% | 85% | –
22 | O=C(O)c1ccc2oc3ccc(SCCO)cc3c(=O)c2c1 | 7% | 65% | 93% | –
23 | O=C(O)c1ccc2oc3ccccc3c(=O)c2c1 | 0% | 10% | 20% | –
